Bioassay records from PubChem BioAssay.
Vif imaging: HIV Vif inhibition. HEK293T cells, Vif self-association by quenched fluorescence, imaging, 24 h. inhibition, % at 7.49 µM. hit rate 0.35% among 340,000. AID 602346; in the data active means inhibition above about 50%, passing the limit was not always enough; inconclusive means no clear call, values can overlap the other calls; inactive means below about 31%
Glyco luc inh: blocks N-linked glycosylation in D54 reporter cells. AID 588692. reporter increase, % at 12.5 µM. D54 ERlucT glycosylation luciferase reporter, 24 h; percent of 100 nM tunicamycin response. hit rate 0.23% among 360,000;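 active means mean luciferase reporter signal, scaled so untreated is 0 and the glycosylation-blocking control 100, at or above a set limit in every replicate; inconclusive means mean reaches the limit but not every replicate does; inactive means mean below the limit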;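 further: luciferase carries N-glycosylation sites so blocking glycosylation raises the light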
MsrA inhibitor: inhibitors of bovine MsrA; hit rate 0.75% among 360,000; purified bovine MsrA, absorbance read-out; inhibition, % at 15.5 µM; in the data active means inhibition above about 4.5%
MsrA act: bovine methionine sulfoxide reductase A activation; purified bovine MsrA, absorbance read-out; activation, % at 10.6 µM; hit rate 0.3% among 360,000; AID 602163; in the data active means activation above about 7.5%
UCH37 inh: human UCH37 deubiquitinating enzyme inhibition. inhibition, % (test concentration not listed). hit rate 0.33% among 330,000. Q9Y5K5. purified proteasome/UCH37, Ub-AMC cleavage fluorescence;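 active means mean inhibition over replicate wells above about 20%, limit read from the data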
Target sequence (Q9Y5K5 whole entry, looked up): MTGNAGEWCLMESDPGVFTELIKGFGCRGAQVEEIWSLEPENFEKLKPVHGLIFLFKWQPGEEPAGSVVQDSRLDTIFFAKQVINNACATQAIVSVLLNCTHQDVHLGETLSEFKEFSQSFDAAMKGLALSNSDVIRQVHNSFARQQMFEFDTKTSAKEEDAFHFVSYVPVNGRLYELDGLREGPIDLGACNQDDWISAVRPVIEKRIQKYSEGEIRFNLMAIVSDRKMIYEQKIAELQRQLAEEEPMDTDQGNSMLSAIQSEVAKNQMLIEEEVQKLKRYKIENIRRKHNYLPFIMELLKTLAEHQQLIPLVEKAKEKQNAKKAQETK
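System: Proteasome-associated human UCH37 deubiquitinase; Input: 0.15 nM proteasome in added enzyme buffer; Also added: Ub-AMC substrate from 1 µM stock; Incubation: 30 min compound-proteasome preincubation then 25 min substrate reaction, room temperature; Detection: fluorescence, ex 355 nm, em 460 nm; Read-out: % inhibition of Ub-AMC cleavage fluorescence; Benchmarks: no-proteasome and no-compound wells.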
aDG glyco up: alpha-DG glycosylation activation; Pro5-aDG cells, alpha-DG glycosylation AlphaScreen (IIH6); 0% Pro5, 100% B10-LARGE cell signal; activation, % at 10 µM; hit rate 0.22% among 360,000;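 active means activation of at least 8% versus controls, or a plate z-score of at least 8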;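 further: Pro5 are CHO cells carrying HIG-tagged alpha-DG that lacks glycosylation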
Numbers stand for hits. The list is not random: actives were taken first. Their share in the collection is about 1.9%.

Screening Cn1cc(S(=O)(=O)c2ccccc2)c(=O)c2cc(Cl)ccc21 returned Vif imaging inactive, Glyco luc inh inactive, MsrA inhibitor inactive, MsrA act inactive, UCH37 inh inactive and aDG glyco up inactive.
For COc1ccccc1C(=O)NN=C/C(C)=C/c1ccccc1 the results were UCH37 inh inactive.
Screening CCCCn1c(SCC(=O)Nc2cc(C(F)(F)F)cc(C(F)(F)F)c2)nnc1C(CC)N(C)C (stereo unspecified) returned Vif imaging inactive, Glyco luc inh 28, MsrA inhibitor inactive, MsrA act inactive, UCH37 inh inactive and aDG glyco up inactive.
Screening CC(=NNC(=O)c1ccoc1C)c1ccc(Cl)s1 returned UCH37 inh inactive.
COc1ccc(NC(=S)N2CCN(C/C=C/c3ccccc3)CC2)cc1OC was read as Vif imaging 65, Glyco luc inh inactive, MsrA inhibitor inactive, MsrA act inactive, UCH37 inh inactive and aDG glyco up inactive.
For CCC(=O)NN=Cc1ccc(-c2ccc([N+](=O)[O-])cc2)o1 the results were UCH37 inh inactive.
`CCOC(=O)c1ccc(-c2ccc(/C=N/NC(=O)c3cncc(Br)c3)o2)cc1` gave Vif imaging 58, Glyco luc inh inactive, MsrA inhibitor inactive, MsrA act inactive and aDG glyco up inactive.
For COC(=O)c1ccc(COc2ccccc2/C=C(\C#N)C(=O)Nc2c(C)cccc2C)cc1 the results were Glyco luc inh 36.7, MsrA inhibitor inactive, MsrA act inactive, UCH37 inh inactive and aDG glyco up inactive.
Screening COc1ccccc1N(CC(=O)NN=C(C)c1ccccc1O)S(=O)(=O)c1ccc(C)cc1 returned UCH37 inh inactive.
O=C(O)c1ccc(C=NNc2ccc(S(=O)(=O)N3CCOCC3)cc2[N+](=O)[O-])cc1 was read as UCH37 inh inactive.
For COC(=O)c1ccc(CC(=O)c2ccc(O)cc2O)o1 the results were Vif imaging inactive, Glyco luc inh inactive, MsrA act inactive, UCH37 inh inactive and aDG glyco up inactive.
CC(=O)Oc1ccc2oc(/C=C/N(C)C)c([N+](=O)[O-])c2c1 was read as Vif imaging inactive, Glyco luc inh inactive, MsrA inhibitor inactive, MsrA act inactive, UCH37 inh 21.7 and aDG glyco up inactive.
For O=C(CNc1cccc2ccccc12)N/N=C/c1ccc([N+](=O)[O-])o1 the results were Vif imaging inactive, Glyco luc inh inactive, MsrA inhibitor inactive, MsrA act inactive and aDG glyco up 8.2.
For O=C(C=Cc1ccccn1)c1ccccc1 the results were Vif imaging 70.0, Glyco luc inh inactive, MsrA inhibitor inactive, MsrA act inactive, UCH37 inh inactive and aDG glyco up inactive.
Screening COc1cc2c(cc1OC)C(c1cccs1)N(C(=O)c1cccc(S(=O)(=O)N(C)C)c1)CC2 (stereo unspecified) returned Vif imaging inactive, Glyco luc inh 32, MsrA inhibitor inactive, MsrA act inactive, UCH37 inh inactive and aDG glyco up inactive.
For COc1cccc(C=NNC(=O)c2ccc(=O)[nH]n2)c1O the results were UCH37 inh inactive.
Screening Cc1ccc(NC(=S)/C(C#N)=C2/Nc3ccccc3S2)cc1 returned Vif imaging inactive, Glyco luc inh inactive, MsrA inhibitor inactive, MsrA act inactive and aDG glyco up inactive.
`O=C(NN=Cc1ccc(OCC(=O)N2CCCC2)cc1)C(=O)NC1CC1` gave UCH37 inh inactive.
CCCn1c(=O)[nH]c(=O)c2c1nc(-c1cc([N+](=O)[O-])ccc1Cl)n2CCOC was read as Vif imaging 65, Glyco luc inh inactive, MsrA inhibitor inactive, MsrA act inactive, UCH37 inh inactive and aDG glyco up inactive.
COc1ccc(C(=O)Nc2c(Cl)cc(Cl)cc2C(=O)N2CCOCC2)cc1 was read as Vif imaging 65, Glyco luc inh inactive, MsrA inhibitor inactive, MsrA act inactive, UCH37 inh inactive and aDG glyco up inactive.
Screening COc1cc(NC(=O)COc2ccccc2Cl)ccc1NC(=O)c1cccs1 returned Vif imaging inactive, Glyco luc inh inactive, MsrA inhibitor inactive, MsrA act inactive, UCH37 inh inactive and aDG glyco up inactive.
